Measurements taken from ChEMBL document CHEMBL1122679, “Beta-adrenergic blocking agents: substituted phenylalkanolamines. Effect of side-chain length on beta-blocking potency in vitro” (J Med Chem, 1984).

Columns and labels:
[1] = species on record: Cavia porcellus; assay: Beta-adrenoceptor blocking potency in the isolated guinea pig heart, giving 50% inhibition of isoproterenol-induced tachycardia relative to oxprenolol; assay type: functional
[2] = species on record: Cavia porcellus; assay: Beta-adrenoceptor blocking potency in the isolated guinea pig heart, giving 50% inhibition of isoproterenol-induced tachycardia; assay type: functional
In short: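 Langendorff-perfused isolated hearts from male Pirbright guinea pigs (330-640 g), removed under urethane anesthesia (1.5 g/kg ip). Perfusion with oxygenated Krebs-Henseleit plus ascorbic acid and NaEDTA at 36 °C. Heart rate recorded continuously. After ~30 min control, DL-isoproterenol sulfate (0.005 µg/mL) was added to the perfusate. Increasing compound concentrations were then given, 10 min each, against the isoproterenol tachycardia.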

[3] = pK value is evaluated; assay type: ADME; details: read-out: pK
In short: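 Spectrophotometric determination. Dilute solutions were circulated through a glass electrode and a 1-cm spectrophotometer cell. pKa was calculated from the pH-dependent spectra.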

[4] = Partition coefficient (logP); assay type: physicochemical; details: octanol/water
In short: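 Octanol/buffer partitioning. Compounds at about 10^-4 M in 0.067 M pH 7.4 phosphate buffer (octanol-saturated) were shaken with buffer-saturated 1-octanol for 1 h at 25.0 °C, then centrifuged. Concentrations in each phase were measured spectrophotometrically. The coefficient was taken as the octanol/buffer concentration ratio, done in triplicate.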

[5] = species on record: Cavia porcellus; assay: Compound was evaluated for beta-adrenoceptor blocking potency in the isolated guinea pig, giving 50% inhibition of isoproterenol-induced tachycardia relative to oxprenolol; assay type: functional

pKa [3] | logP [4] | logP ([4]; read-out: logP) | SMILES | Relative activity [1] | -Log concentration [2] | Relative activity [5]
9.4 | 0.2 |  | C=CCOc1ccccc1OCC(O)CNC(C)C (stereo unspecified) [OXPRENOLOL] | 1 | 7.6 M l-1 | 
 |  |  | COc1ccccc1CCCCC(O)CNCCOc1ccc(O)c(C(N)=O)c1 (stereo unspecified) | 0.068 | 6.43 log_unit | 
 |  |  | NC(=O)c1cc(OCCNCC(O)Cc2ccccc2)ccc1O (stereo unspecified) | 0.018 | 5.84 log_unit | 
8.8 |  | 1.14 | COc1ccccc1OCC(O)CNCCOc1ccc(O)c(C(N)=O)c1 (stereo unspecified) |  | 8.45 log_unit | 6.9
 |  |  | COc1ccc(CCC(O)CNCCOc2ccc(O)c(C(N)=O)c2)cc1 (stereo unspecified) |  | 6.07 log_unit | 0.029
 |  |  | COc1ccccc1C(O)CNCCOc1ccc(O)c(C(N)=O)c1 (stereo unspecified) | 0.33 | 7.12 log_unit | 
 |  | 1.24 | NC(=O)c1cc(OCCNCC(O)c2ccccc2)ccc1O (stereo unspecified) | 0.011 | 5.66 log_unit | 
 |  |  | NC(=O)c1cc(OCCNCC(O)CCc2ccccc2)ccc1O (stereo unspecified) | 0.19 | 6.9 log_unit | 
 |  |  | Cc1ccccc1CCC(O)CNCCOc1ccc(O)c(C(N)=O)c1 (stereo unspecified) | 0.3 | 7.08 log_unit | 
 |  |  | COc1ccccc1CC(O)CNCCOc1ccc(O)c(C(N)=O)c1 (stereo unspecified) | 0.061 | 6.39 log_unit | 
9.8 |  | -0.44 | COc1ccccc1OCC(O)CNC(C)(C)C (stereo unspecified) | 0.45 | 7.26 log_unit | 
8.9 |  | 1.56 | COc1ccccc1CCC(O)CNCCOc1ccc(O)c(C(N)=O)c1 (stereo unspecified) | 1.8 | 7.85 log_unit | 
9.9 |  | -0.21 | COc1ccccc1CCC(O)CNC(C)(C)C (stereo unspecified) | 0.012 | 5.67 log_unit | 
 |  |  | COc1ccccc1CCCC(O)CNCCOc1ccc(O)c(C(N)=O)c1 (stereo unspecified) | 0.1 | 6.6 log_unit | 
 |  |  | NC(=O)c1cc(OCCNCC(O)CCCCc2ccccc2)ccc1O (stereo unspecified) | 0.018 | 5.85 log_unit | 
